These results are taken from publication PMC4116675 (Molecular microbiology, 2014).

For test [1], the system named is AlgW (substrate 35S-MucA, inhibitor MucB). The test is described as follows: AlgW cleavage of 35S-MucA in the presence of MucB. Type of test: biochemical, Pseudomonas aeruginosa. The settings on record: for MucA cleavage level relative to WVF and AlgW alone (no MucB): Figs. 4B vs 4D, CupB5 peptide + WVF + MucB; for antagonism / relief of MucB inhibition in vitro: summary statement, WVF-activated AlgW cleavage of MucA with MucB.

Test [2] deals with AlgW (substrate 35S-MucA). Briefly: WVF-activated AlgW cleavage of 35S-MucA with or without CupB5 peptides. The settings on record: Fig. 5C; GYYYTVV 300 μM, increasing WVF, fixed MucA (50 μM). Format: biochemical, Pseudomonas aeruginosa. In a few lines: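 Ni-NTA-purified AlgW (0.5 μM trimer) cleaved 35S-MucA (50 μM) across a range of WVF peptide concentrations, with or without CupB5 peptides (300 μM). Protease addition started the reactions; cold 10% TCA quenched them at timed points. Acid-soluble products were scintillation-counted against total radioactivity, and rates were divided by substrate and enzyme concentrations. Values were averages ± SEM (n=2), fitted to rate = basal + Vmax/(1 + (Kact/[peptide])h).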

In test [3] the test system is MucB. The test is described as follows: MucB oligomerization, gel-filtration chromatography. The settings on record: Fig. S2. Type of test: binding, Pseudomonas aeruginosa.
Test [4] has as its system MucB. The settings on record: ref Lima et al., 2013; cited from earlier work.
Test [5] concerns P. aeruginosa strain PAO1 and derivatives. The test is described as follows: Alginate production and mucoid phenotype on plasmid overexpression of proteins. Format: cell-based, Pseudomonas aeruginosa. The settings on record: Fig. 6A, 6B; for alginate production in PAO1-VE2 on plasmid-mediated overproduction: PAO1-VE2 (mucE overexpressed); for alginate production in PAO1-VE22 on plasmid-mediated overproduction: PAO1-VE22 (cupB5 overexpressed), 0.1% L-arabinose, 37°C, 24 h.

Entries after “also recorded” stand apart in the source; their conditions may differ.

With GYYYT, in test [1] (Fig. 4D, WVF 150 μM, MucB present), the “potency and cooperativity of activation, GYYYT vs GYYYTVV” value was “occurred at lower peptide concentrations and was less cooperative as judged by the Hill constant than activation by the GYYYTVV peptide”. In test [1], the “MucA cleavage level relative to WVF and AlgW alone (no MucB)” value is “approximately one-third”; the “antagonism / relief of MucB inhibition in vitro” value is “did antagonize MucB inhibition in vitro; also recorded: only partially relieve MucB inhibition in vitro”.
With GYYYTVV, in test [1], the “MucA cleavage level relative to WVF and AlgW alone (no MucB)” value is recorded as “approximately one-third”; the “antagonism / relief of MucB inhibition in vitro” value is “antagonized MucB inhibition in vitro; also recorded: only partially relieve MucB inhibition in vitro”. Also, the “change in maximum rate of MucA cleavage on adding CupB5 peptide” value in test [2] was “increased almost two-fold”. Besides, the “change in MucB elution / conversion of MucB dimers to tetramers” value with MucB [3] is reported as “no substantial change in elution during gel-filtration chromatography; also recorded: did not convert MucB dimers into tetramers”.
As to Lipopolysaccharides, the “binding to MucB and displacement of MucA” value in the test with MucB [4] was “bind MucB and competitively displace MucA”.

B1: MucB: competes for MucA binding and can inhibit this cleavage (protein, UniProt P38108 22-316, looked up)
Sigma factor AlgU regulatory …: ADASDWLNRLAEADRQNSFQGTFVYERNGSFSTHEIWHRVESDGAVRERLLQLDGARQEVVRVDGRTQCISGGLADQLADAQLWPVRKFDPSQLASWYDLRLVGESRVAGRPAVVLAVTPRDQHRYGFELHLDRDTGLPLKSLLLNEKGQLLERFQFTQLNTGAAPAEDQLQAGAECQVVGPAKADGEKTVAWRSEWLPPGFTLTRSFMRRSPVTPDPVACLTYGDGLARFSVFIEPLHGAMVGDARSQLGPTVVVSKRLQTDDGGQMVTVVGEVPLGTAERVALSIRPEAAAQK
In the case of B1, in test [5], the “alginate production in PAO1-VE2 on plasmid-mediated overproduction” value is “decreased alginate production in PAO1-VE2” and the “alginate production in PAO1-VE22 on plasmid-mediated overproduction” value is listed as “plasmid-mediated MucB overproduction had this effect”.

B2: MucA: anti-sigma factor; free MucA as competitor of resin-bound MucA (protein, UniProt P38107 1-194, looked up)
Sigma factor AlgU negative …: MSREALQETLSAVMDNEADELELRRVLAACGEDAELRSTWSRYQLARSVMHREPTLPKLDIAAAVSAALADEAAPPKAEKGPWRMVGRLAVAASVTLAVLAGVRLYNQNDALPQMAQQGTTPQIALPQVKGPAVLAGYSEEQGAPQVITNSSSSDTRWHEQRLPIYLRQHVQQSAVSGTESALPYARAASLENR
Turning to B2, in test [5], the “alginate production in PAO1-VE2 on plasmid-mediated overproduction” value is “decreased alginate production in PAO1-VE2” and the “alginate production in PAO1-VE22 on plasmid-mediated overproduction” value is listed as “as did plasmid-mediated overproduction of MucA”.
